# Screens (PubChem)
# APOBEC3G inh: APOBEC3G DNA deaminase inhibitors, primary screen, biochemical, fluorescence, single-stranded DNA substrate, uHTS; inhibition, % at 20 µM; recombinant A3G, ssDNA deamination FAM/TAMRA fluorescence; 330,000 compounds, 0.28% hits;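 active means inhibition of at least 40% at 20 µM, with no more than 30% in the related APOBEC3A deaminase screen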;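 further: plate controls were DMSO wells with A3G for no effect and wells lacking A3G enzyme for full effect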
# FN deposit inh: inhibitors of fibronectin matrix deposition, primary screen, AH1F cells, Alexa488-fibronectin fluorescence, plate reader; 350,000 compounds, 0.086% hits; inhibition, % at 12.6 µM; AH1F fibroblasts, overnight;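 active means mean inhibition across replicates of 30% or more, regardless of how many single replicates reach that level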;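 further: positive control wells lacked labelled fibronectin entirely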
#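 Material: AH1F fibroblasts assembling fluorescent fibronectin matrix; amount: 10000 AH1F cells/well; medium: DMEM, 2% serum; reagent: Alexa488-fibronectin, 24 nM final in well; dosing: single compound dose, delivered by pin transfer; incubation: 1 h adhesion, overnight exposure; detection: fluorescence after three HBSS washes, excitation 485 nm, emission 525 nm; measure: fibronectin deposition inhibition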
# ABHD5 PLIN5 PPI: ABHD5-PLIN5 interaction inhibitors, primary screen, cell lysate, split luciferase complementation, luminescence; Perilipin-5 (Homo sapiens) + 1-acylglycerol-3-phosphate O-acyltransferase ABHD5 (Homo …; Split G. princeps luciferase complementation, 4 h; inhibition, % at 4 µM; 360,000 compounds, 0.78% hits;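 active means inhibition above the mean inhibition across every tested compound plus 3 SD, cut at about 22% in these data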;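 further: 0% = DMSO only wells and the 100% control is not disclosed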
# Target sequence (Q00G26 whole entry, looked up): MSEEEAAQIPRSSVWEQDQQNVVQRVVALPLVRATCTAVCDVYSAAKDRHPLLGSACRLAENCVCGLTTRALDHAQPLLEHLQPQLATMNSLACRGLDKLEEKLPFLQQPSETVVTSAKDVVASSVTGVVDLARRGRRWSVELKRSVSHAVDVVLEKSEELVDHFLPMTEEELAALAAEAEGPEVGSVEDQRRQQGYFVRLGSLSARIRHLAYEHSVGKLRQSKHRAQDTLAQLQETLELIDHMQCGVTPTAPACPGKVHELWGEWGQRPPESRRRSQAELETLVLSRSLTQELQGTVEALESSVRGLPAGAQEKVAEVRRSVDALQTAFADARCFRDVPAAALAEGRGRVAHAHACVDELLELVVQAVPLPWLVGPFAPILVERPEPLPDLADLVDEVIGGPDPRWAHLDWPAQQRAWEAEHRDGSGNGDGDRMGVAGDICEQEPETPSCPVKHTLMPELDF
# Target sequence (Q8WTS1 whole entry, looked up): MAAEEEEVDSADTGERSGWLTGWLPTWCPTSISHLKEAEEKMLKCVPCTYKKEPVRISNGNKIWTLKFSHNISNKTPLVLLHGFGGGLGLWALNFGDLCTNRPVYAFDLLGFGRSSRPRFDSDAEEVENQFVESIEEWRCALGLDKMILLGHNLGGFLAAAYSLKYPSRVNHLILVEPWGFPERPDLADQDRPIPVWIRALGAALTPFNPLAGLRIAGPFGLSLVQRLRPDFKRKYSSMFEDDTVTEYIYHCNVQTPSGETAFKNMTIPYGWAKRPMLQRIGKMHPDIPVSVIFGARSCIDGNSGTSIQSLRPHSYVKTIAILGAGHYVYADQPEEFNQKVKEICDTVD
# A3A deaminase: APOBEC3A ssDNA deaminase inhibitors, primary screen, selectivity assay for APOBEC3G inhibitor project, biochemical, FAM/TAMRA oligo cleavage fluorescence. inhibition, % at 20 µM. recombinant A3A, FAM/TAMRA ssDNA deamination fluorescence. DNA dC->dU-editing enzyme APOBEC-3A (Homo sapiens), P31941. 330,000 compounds, 0.41% hits;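 active means at least 40% inhibition at 20 µM here, with at most 30% in a related deaminase screen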;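 further: plate controls were A3A with DMSO for no effect and wells lacking A3A enzyme for full effect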
# APOBEC3G confirm: APOBEC3G deaminase inhibitor retest, confirmation, biochemical, fluorescence, single-stranded DNA substrate, single concentration. shares compounds with APOBEC3G inh. recombinant A3G ssDNA deaminase, UDG/FAM-TAMRA fluorescence. AID 493152, 2011. 890 compounds, 72% hits. inhibition, % at 20 µM;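 active means inhibition reaching a set limit in any replicate at 20 µM, the limit being 80% of the first screen's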
# UDG ctr A3G: E. coli UDG inhibitors, confirmation, counter-screen for APOBEC3G inhibitor project, biochemical, single concentration, fluorescence, FAM/TAMRA oligo. 710 tested, under 10 active. shares compounds with APOBEC3G inh. UDG counterscreen. inhibition, % at 20 µM;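 active means compounds giving 40% or more inhibition at 20 µM in any one of the three replicates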;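 further: plate controls were DMSO wells with UDG and oligo for no effect and DMSO wells lacking both for full effect; inhibitors lower the FAM signal released by uracil excision and alkaline cleavage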
# ABHD5 PLIN5 conf: ABHD5-PLIN5 interaction inhibitors, confirmation, biochemical, luminescence | shares compounds with ABHD5 PLIN5 PPI | inhibition, % at 4 µM | 2,200 compounds, 67% hits | AID 651612, 2012; in the data active means inhibition above about 23%;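 further: 0% = DMSO vehicle wells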
# HNF4 counter: HNF4 dimerization inhibitors, counter-screen for ABHD5-PLIN5 interaction inhibitor project, biochemical, split-luciferase complementation, luminescence; inhibition, % at 4 µM; shares compounds with ABHD5 PLIN5 PPI; AID 651674, 2012; 2,200 compounds, 77% hits;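 active means mean inhibition across replicate wells exceeding the computed hit threshold, cut at about 13% in these data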;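 further: light from luciferase halves that rejoin when HNF4 fusion proteins dimerize; 0% = DMSO only wells and the 100% control is not given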
# The depositor's hits bear a star; . = no result given; ! = repeats disagree. Compounds with a hit are over-represented: about 1.2% of the library has one in this group of screens.
SMILES,APOBEC3G inh,FN deposit inh,ABHD5 PLIN5 PPI,A3A deaminase,APOBEC3G confirm,UDG ctr A3G,ABHD5 PLIN5 conf,HNF4 counter
Cc1ccc(Cn2c(=S)[nH]c3ccc(N4CCOCC4)cc3c2=O)o1,59*,-17,31*,10,76*,.,43*,91*
Cc1ccc(C)c(-n2sc3ccc(F)cc3c2=O)c1,56*,21,100*,0,61*,-3,76*,114*
CN(C)c1ccc(C(=O)/C=C/c2cccnc2)cc1,-2,10,18,-1,.,.,.,.
COc1cc(/C=N/N2CCN(Cc3ccc(C)cc3)CC2)cc(OC)c1O,54*,-3,-3,1,-1,.,.,.
Cc1cc(C)c2c(=O)n(CC(=O)N3CCC(N4CCCCC4)CC3)sc2n1,49*,-9,34*,-7,82*,0,33*,98*
N=c1c(C(=O)NCc2ccco2)cc2c(=O)n3ccccc3nc2n1Cc1ccccc1,21,.,21,8,.,.,.,.
CCOC(=O)c1ccc(-c2c(C)cc3oc(=O)cc(-c4ccccc4)c3c2C)cc1,84*,-6,0,4,2,.,.,.
COc1ccccc1NC(=O)N1C[C@@H](O)COC[C@@H]2O[C@@H](CC(=O)NCc3ccccc3)CC[C@H]21,.,-4,.,.,.,.,.,.
C[C@@H]1CCCCO[C@H](CN(C)C(=O)c2ccccc2)[C@@H](C)CN([C@@H](C)CO)C(=O)c2cc(NC(=O)NC3CCCCC3)ccc2O1,.,-6,.,.,.,.,.,.
CC(Oc1ccc2c3c(c(=O)oc2c1)CCCC3)C(=O)NCCN1CCOCC1 (configuration not stated),73*,7,0,-4,-2,1,.,.
CO[C@H](CN(C)C(=O)c1ccccc1F)[C@H](C)CN([C@@H](C)CO)S(=O)(=O)c1ccc(Cl)cc1,.,0,.,.,.,.,.,.
CC(=O)C1=C(S(=O)(=O)c2ccc(C)cc2)CS(=O)(=O)C1,61*,-1,29*,2,78*,-4,99*,110*
Cc1cccc(C)c1-n1nnnc1C1(C)CCC(=O)N1CCCn1ccnc1 (configuration not stated),.,13,-1,.,.,.,.,.
Cc1c(N2C(=O)/C(=C\c3ccccc3O)SC2=S)c(=O)n(-c2ccccc2)n1C,56*,-19,-20,-2,75*,-1,.,.
CO[C@H]1CN(C)C(=O)c2cc(NC(=O)c3ccc4c(c3)OCO4)ccc2OC[C@H](C)NC[C@@H]1C,.,10,.,.,.,.,.,.
Cc1nnc(N=c2ssnc2Cl)o1,74*,-1,47*,3,89*,-3,98*,110*
COc1ccc(NC(=O)N(C)C[C@H]2OCc3cn(nn3)CCCC(=O)N([C@@H](C)CO)C[C@H]2C)cc1,.,-9,.,.,.,.,.,.
Cc1noc(C)c1NC(=O)N(C)C[C@@H]1Oc2ccc(NC(=O)NC3CCCCC3)cc2C(=O)N([C@H](C)CO)C[C@H]1C,.,6,.,.,.,.,.,.
COc1ccc(S(=O)(=O)Nc2ccc3c(c2)C(=O)N([C@@H](C)CO)C[C@H](C)[C@@H](CN(C)C(=O)Nc2ccc4c(c2)OCO4)OCCCC[C@H](C)O3)cc1,.,-7,.,.,.,.,.,.
CCOC(=O)C1=C(C)N(c2ccccc2)C(=O)/C1=C\c1ccc(O)c(OC)c1,66*,-22,26*,5,3,.,39*,49*
CCCNC(=O)Cn1sc2nc(C)cc(C)c2c1=O,60*,0,45*,-11,77*,0,30*,107*
C[C@H]1CC(=O)N[C@@H](c2ccccc2)C/C=C\C[C@H](c2ccccc2)NC1=O,.,6,.,.,.,.,.,.
COc1ccc(-n2sc3ccc(F)cc3c2=O)cc1,67*,-9,86*,-4,81*,-2,93*,120*
COc1cc(N=c2ssnc2Cl)c(OC)cc1Cl,67*,0,41*!,2,82*,-3,74*,106*
COc1cc(C2NC(=O)c3ccccc3O2)cc(OC)c1OC (configuration not stated),0,-2,1,0,.,.,.,.
SMILES,APOBEC3G inh,FN deposit inh,ABHD5 PLIN5 PPI,A3A deaminase,APOBEC3G confirm,UDG ctr A3G,ABHD5 PLIN5 conf,HNF4 counter
CC(NC(=O)c1sc2cc([N+](=O)[O-])ccc2c1Cl)C(C)(C)C (configuration not stated),55*,-2,-5,1,69*,-3,.,.
CC(=O)c1ccc(N2CCN(S(=O)(=O)c3ccc4c(c3)NC(=O)CC(=O)N4)CC2)cc1,-1,12,-2,6,.,.,.,.
Cc1cc(N2CCCC2)c(F)cc1/C=C\[N+](=O)[O-],.,-9,47*,.,.,.,97*,95*
C[C@H](CO)N1C[C@H](C)[C@@H](CN(C)C(=O)C2CC2)Oc2cc(-c3cccc(F)c3)ccc2S1(=O)=O,.,8,.,.,.,.,.,.
Cc1ccc(-c2csc(Nc3ccc(S(N)(=O)=O)cc3)n2)o1,52*,.,32*,-9,-45,-5,65*,100*
Cc1cc(NC(=O)CCCS(=O)(=O)c2nc(-c3cccs3)cc(C(F)(F)F)n2)no1,-5,1,47*,-1,.,.,74*,100*
Cc1[nH]c(=O)c(C#N)c2c1CCCC2,5,.,1,4,.,.,.,.
CCn1nc(C)c(CNC(=O)C2CCC(=O)N(CCc3ccc(Cl)cc3)C2)c1C (configuration not stated),44*,3,1,6,-1,.,.,.
O=[N+]([O-])c1ccc(Cl)c(/C=N/n2c(-c3cccnc3)n[nH]c2=S)c1,48*,.,.,4,25,.,.,.
COc1ccc2nc(NC(=O)CSCc3c(C)noc3C)sc2c1,-10,-1,-3,2,.,.,.,.
CCC1CSC(Nc2ccc(C(=O)/C=C/c3ccc(OC)c(OC)c3)cc2)=N1 (configuration not stated),2,-7,17,6,.,.,.,.
COCC(=O)Nc1ccc2c(c1)[C@@H]1C[C@H](CC(=O)NCC3CC3)O[C@H](CO)[C@@H]1O2,.,8,.,.,.,.,.,.
O=[N+]([O-])c1ccc(/C=N/n2c(-c3cccnc3)n[nH]c2=S)cc1,63*,2,-4,-6,62*,-3,.,.
O=C(O)c1ccccc1NS(=O)(=O)c1cccc(-n2sc3ccccc3c2=O)c1,78*,-6,37*,6,87*,-2,93*,115*
C/C(N)=C(/C#N)C(=O)CSc1nc2ccccc2c(=O)n1Cc1ccc(C)cc1,2,7,4,14,.,.,.,.
O=c1cc2oc3cc(O)c(O)cc3c(-c3ccccc3O)c-2cc1O,.,.,13,.,.,.,.,.
Cc1cc(-c2n[nH]c(=S)n2/N=C/c2cc([N+](=O)[O-])ccc2Cl)n[nH]1,.,3,6,.,.,.,.,.
